This is a sample that favours compounds with a hit; in the whole collection about 4.6% have one here.
TAAR1 ag: human TAAR1 agonism; Q96RJ0; CHO RD-HGA16 TAAR1, Fluo-8 calcium fluorescence; vehicle wells 0%, saturating PEA agonist 100%; activation, % at 3 µM; 360,000 compounds, 0.99% hits; AID 624467;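 active = activation above the mean activation of all test compounds in the run plus 3 SD, cut at about 38% in these data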
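Signal – calcium-sensitive Fluo-8 signal, excitation 470-495, emission 515-575 nm · System – RD-HGA16 (CHO) cells co-expressing Gα16 and hTAAR1 · Incubation – 17-24 h seeding, 75 min 37 °C dye, 30 min RT · Compound dosing – 3 µM single concentration · Repeats – no replicates (n 1)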
OX1R antag-1: antagonists of human orexin 1 receptor. CHO/OX1R cells, Fluo-8 calcium fluorescence, orexin A. AID 434989. inhibition, % at 5 µM. 330,000 compounds, 0.43% hits. O43613;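 active = inhibition above its plate's threshold, mean inhibition of all tested compounds on the plate plus 3 SD, cut at about 37% in these data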;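 note: 0% = orexin A challenge wells and 100% = SB-334867-A antagonist wells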
GPR7 antagonist: blocks human GPR7 receptor signaling; inhibition, % at 4.4 µM; 290,000 compounds, 1.1% hits; GPR7-expressing cells, fluorescence antagonist assay; P48145; AID 1861; in the data active = inhibition above about 16%, passing the limit was not always enough;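 note: cells stimulated with the agonist NPW; 0% = agonist with vehicle and 100% = vehicle without agonist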
Target sequence (P48145 whole entry, looked up): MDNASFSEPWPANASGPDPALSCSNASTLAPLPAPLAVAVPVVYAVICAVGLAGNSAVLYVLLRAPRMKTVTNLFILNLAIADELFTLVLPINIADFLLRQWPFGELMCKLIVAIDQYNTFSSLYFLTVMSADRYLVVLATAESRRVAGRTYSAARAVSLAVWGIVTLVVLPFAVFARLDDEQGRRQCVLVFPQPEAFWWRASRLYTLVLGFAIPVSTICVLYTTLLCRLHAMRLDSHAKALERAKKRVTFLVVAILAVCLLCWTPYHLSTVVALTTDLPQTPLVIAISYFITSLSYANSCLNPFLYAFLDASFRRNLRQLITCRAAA
CHO parental Ca: counter-screen for OX1R antagonists: effect in parental CHO cells | parental CHO-K1, ATP-induced calcium, Fluo-8 fluorescence | inhibition, % at 5.6 µM | AID 463079 | 330,000 compounds, 0.63% hits;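 active = inhibition above that plate's mean sample inhibition plus 3 SD, cut at about 26% in these data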;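 note: 0% = ATP-challenged DMSO wells and 100% = DMSO wells without ATP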
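Test system: parental CHO cells; detection: calcium-sensitive Fluo-8 fluorescence; evaluation: percent inhibition of calcium signal; also added: ATP as calcium-mobilizing challenge; repeats: one well per compound; control set: ATP-challenged DMSO wells low, unchallenged DMSO wells high; compound: single nominal dose of 5.6 µM per compound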
TAAR1 antagonist: antagonists of human TAAR1; 360,000 compounds, 1.5% hits; inhibition, % at 3 µM; CHO RD-HGA16 TAAR1, Fluo-8 calcium fluorescence, antagonist; AID 624466;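 active = inhibition above a per-plate cutoff, the mean inhibition of test compounds on that plate plus 3 SD, cut at about 49% in these data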;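 note: 0% = DMSO plus EC80 beta-PEA response and 100% = DMSO alone without agonist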
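Assay system: RD-HGA16 CHO cells with stable hTAAR1 and Gα16 / Reagent: EC80 β-phenethylamine stimulus / Doses: 3 µM, single point / Timing: dye loading 75 min at 37 °C, then 30 min room temperature / Measured by: Fluo-8 intracellular calcium dye fluorescence, real-time kinetic reads / Controls: vehicle wells and EC80 agonist wells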
OX1R antag-2: antagonists of human orexin 1 receptor (OX1R). O43613. 330,000 compounds, 1.8% hits. OX1R-expressing cells, FRET antagonist read-out. inhibition, % at 6.6 µM; in the data active = inhibition mostly above about 38%, no sharp cut-off; inactive = mostly below about 40%;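 note: 0% = agonist challenge alone and 100% = reference antagonist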
OX1R Ca confirm: confirmation of human orexin 1 receptor antagonists. shares compounds with OX1R antag-1. CHO/OX1R cells, orexin A calcium Fluo-8 fluorescence. inhibition, % at 5 µM. 1,100 compounds, 38% hits. AID 492963; in the data active = inhibition above about 29%;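 note: 0% = agonist challenge alone and 100% = reference antagonist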
CHO Ca counter: counter-screen: parental CHO calcium response change, triplicate | 1,100 compounds, 9.3% hits | shares compounds with OX1R antag-1 | parental CHO-K1, ATP-induced calcium, Fluo-8 fluorescence | inhibition, % at 5.6 µM;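 active = inhibition above a per-plate limit, the mean inhibition of that plate's test compounds plus 3 SD, cut at about 25% in these data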;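 note: 0% = ATP challenge with DMSO and 100% = DMSO without ATP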
Starred values were filed as active, the others as inactive; · = no result shown.

SMILES	TAAR1 ag	OX1R antag-1	GPR7 antagonist	CHO parental Ca	TAAR1 antagonist	OX1R antag-2	OX1R Ca confirm	CHO Ca counter
O=C(CN(c1cccc([N+](=O)[O-])c1)S(=O)(=O)c1ccccc1)N(Cc1ccccc1)Cc1ccccc1	4	29	-4	-3	24	24	-1	-13
Clc1cccc(CNc2nnnn2-c2ccccc2)c1	10	45*	7	24	31	65	16	10
N#C/C(=N\Nc1ccc(Cl)cc1)C(=N)N1CCCCCC1	11	24	7	11	-11	17	-3	-2
C[C@H](CO)N1C[C@H](C)[C@@H](CN(C)Cc2ccc(Cl)c(Cl)c2)Oc2c(NC(=O)Cc3ccccc3)cccc2C1=O	27	56*	·	22	71*	16	4	-6
O=C(NCCc1ccccc1)C(=O)NC1CCCCC1	7	-6	9	0	-9	38	·	·
Cc1cccc2c(C(=O)N3CCN(c4ccccn4)CC3)cc(-c3cccc(Br)c3)nc12	-1	-28	-24	-18	-33	6	·	·
CC1(C(=O)NS(=O)(=O)c2ccc(C#N)cc2)CCN1C(=O)c1ccccc1CCc1ccccc1 (configuration not stated)	1	·	·	·	-32	·	·	·
CC(C)(C)N(NC(=O)Nc1ccc(Cl)c(Cl)c1)C(=O)c1ccccc1	21	73*	1	29	15	20	8	10
Cc1cc(C(=O)NC2CCCc3ccccc32)ccc1[N+](=O)[O-] (configuration not stated)	-5	-27	3	-9	10	20	·	·
CS(=O)(=O)N(Cc1ccco1)CC(O)Cn1c2ccccc2c2ccccc21 (configuration not stated)	14	51*	-2	9	6	37	30*	-1
CN(C)c1ccc(-c2ccnc3c2CC(C)(C(=O)NCc2ccncc2)O3)cc1 (configuration not stated)	-2	·	·	·	-17	·	·	·
C[C@H]1CN(C(=O)OC(C)(C)C)CCN1c1ccc(N2CC[C@@H](O)C2)c(C#N)c1	5	·	·	·	-7	·	·	·
COc1ccc(CN(C)C(=O)[C@@H](Cc2ccccc2)NC(=O)[C@H]2O[C@@H](n3ccc(N)nc3=O)[C@H](O)[C@@H]2O)cc1OC	-1	·	·	·	-13	·	·	·
O=c1c2ccccc2on1-c1ccccc1	0	·	·	·	6	·	·	·
CCOC(=O)C1(Cc2ccc(OC)cc2)CCN(S(C)(=O)=O)CC1	6	-16	-2	-7	-12	16	·	·
COc1cc(/C=C/C(O)=C/C(=O)/C=C/c2ccc(O)cc2)ccc1O	45*	48	·	25	81*	4	18	18
Cn1cnnc1SCC(=O)Nc1nc(-c2ccccc2)cs1	5	42*	3	-11	9	45	32*	2
CCC(Oc1ccccc1)C(=O)OCC(=O)Nc1sccc1C(N)=O (configuration not stated)	11	44*	·	0	23	13	17	18
CCN(CC)c1ccc2c(c1)oc(=O)c1c(Cl)cc(=O)oc12	·	28	-8	16	·	22	80*	56*
CCC(C)C(=O)C(=O)N1CCC(n2nccc2NC(=O)CCOc2ccccc2)CC1 (configuration not stated)	1	·	·	·	-4	·	·	·
CSc1ccc(CN(C)C(=O)c2cccc(S(=O)(=O)NCc3ccccc3)c2)cc1	5	40*	8	14	40	50	27	5
Cc1cccc(OCC(=O)Nc2ccncc2)c1C	5	25	-5	26	-4	5	16	51*
CCOC(=O)CC(NC(=O)Cn1nnc(-c2ccccc2F)n1)c1ccc(OC)cc1 (configuration not stated)	5	-33	4	-5	4	15	·	·
O=C(NNc1ccccc1[N+](=O)[O-])Nc1ccccc1	·	-20	-1	-4	·	13	·	·
Cc1ccccc1OCCC(=O)Nc1cccc(S(=O)(=O)Nc2ccccc2Cl)c1	7	45*	-8	-5	41	58	26	-2
Cc1cccc(N=Nc2c(N)n[nH]c2-c2ccc(Cl)cc2)c1	33	27	-15	21	-16	7	-5	-7
COc1ccc(Oc2cccc3c2S(=O)(=O)N(C2CC2)C[C@@H](COCc2ccccc2)O3)cc1	-1	·	·	·	9	·	·	·
O=C(c1ccco1)N1CCN(C/C=C/c2ccccc2)CC1	5	-17	-10	-15	-10	13	·	·

Bioassay records: PubChem, The Scripps Research Institute Molecular Screening Center
